From ChEMBL document CHEMBL1124503, “The role of position 4 in angiotensin II antagonism: a structure-activity study” (J Med Chem, 1989)
*1 amine or outer side, *2 acyl side, *3 side chain or, on linkers, in order; H or OH if unused. Where a SMILES comes first, the peptide text is derived from it. [ ]: non-standard residue; d: D form. Phe(4-SO2NH2) = N[C@@H](Cc1ccc(S(N)(=O)=O)cc1)C(=O)O; Phe(4-NO2) = N[C@@H](Cc1ccc([N+](=O)[O-])cc1)C(=O)O; Phe(4-SO3H) = N[C@@H](Cc1ccc(S(=O)(=O)O)cc1)C(=O)O; X2 = CC(=O)NCSc1ccc(C[C@H](N[*:1])C(=O)[*:2])cc1; Phe(4-B(OH)2) = N[C@@H](Cc1ccc(B(O)O)cc1)C(=O)O; Phe(4-Cl) = N[C@@H](Cc1ccc(Cl)cc1)C(=O)O; X1 = O=C([C@H](Cc1ccc(S)cc1)N[*:1])[*:2]; Phe(4-NH2) = Nc1ccc(C[C@H](N)C(=O)O)cc1; Phe(4-F) = N[C@@H](Cc1ccc(F)cc1)C(=O)O; Sar = CNCC(=O)O

Key:
Rattus norvegicus [1] = experiment: Residual ANG II-like antagonist activity, ID50 was measured in vivo, in the rat blood pressure assay; format: functional
[2] = test system: Angiotensin II receptor (Oryctolagus cuniculus); experiment: Angiotensin II-like agonist activity, measured in the in vitro rabbit aorta strip assay
[3] = target: Angiotensin II receptor (Rattus norvegicus) (UniProt P29089+P25095+P35351); experiment: In vivo blood pressure increase produced by a 1 ug bolus i.v.; format: functional, organism-based
In short: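 Rat blood pressure assay (Regoli et al.); agonist activity read as the mmHg rise in blood pressure after a 1 μg intravenous bolus of compound.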

Oryctolagus cuniculus = organism: Oryctolagus cuniculus; experiment: Antagonist activity pA2, was measured in the in vitro rabbit aorta strip assay; format: functional; details: read-out: pA2 (converted)
In short: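 Isolated rabbit aorta strip (method of Rioux et al.); pA2 against the ANG II dose-response curve, determined at low antagonist doses within the competitive-inhibition range.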

Rattus norvegicus [4] = organism: Rattus norvegicus; experiment: Antagonist activity pA2, was measured in the in vitro rat uterus strip assay; format: functional; details: read-out: pA2 (converted)

Compound | ID50 (Rattus norvegicus [1]) | Activity [2] | Blood pressure [3] | Kb (Oryctolagus cuniculus) | Kb (Rattus norvegicus [4])
CC[C@H](C)[C@H](NC(=O)[C@@H]1CCCN1C(=O)[C@H](Cc1c[nH]cn1)NC(=O)[C@@H](NC(=O)[C@H](Cc1ccc(B(O)O)cc1)NC(=O)[C@@H](NC(=O)[C@H](CCCN=C(N)N)NC(=O)CNC)C(C)C)[C@@H](C)CC)C(=O)O (H-[Sar]RV[Phe(4-B(OH)2)]IHPI-OH) | 500 ng min-1 rat-1 | 0% | 0 mmHg | 2000 nM | 
H-DRVYIHPL-OH |  | < 0.1% |  | 1.66 nM | 
CC[C@H](C)[C@H](NC(=O)[C@H](Cc1ccc(N)cc1)NC(=O)[C@@H](NC(=O)[C@H](CCCN=C(N)N)NC(=O)CNC)C(C)C)C(=O)N[C@@H](Cc1c[nH]cn1)C(=O)N1CCC[C@H]1C(=O)N[C@@H](Cc1ccccc1)C(=O)O (H-[Sar]RV[Phe(4-NH2)]IHPF-OH) |  | 15% |  |  | 
CC[C@H](C)[C@H](NC(=O)[C@H](Cc1ccc(S(=O)(=O)O)cc1)NC(=O)[C@@H](NC(=O)[C@H](CCCN=C(N)N)NC(=O)CNC)C(C)C)C(=O)N[C@@H](Cc1c[nH]cn1)C(=O)N1CCC[C@H]1C(=O)N[C@@H](Cc1ccccc1)C(=O)O (H-[Sar]RV[Phe(4-SO3H)]IHPF-OH) |  | 0% |  | > 1000 nM | 
CC[C@H](C)[C@H](NC(=O)[C@H](Cc1ccc(O)cc1)NC(=O)[C@@H](NC(=O)[C@H](CCCN=C(N)N)NC(=O)CNC)C(C)C)C(=O)N[C@@H](Cc1c[nH]cn1)C(=O)N1CCC[C@H]1C(=O)N[C@@H](Cc1ccccc1)C(=O)O |  |  | 50 mmHg |  | 
H-DRVFIHPY-OH |  |  |  |  | 240 nM
CC[C@H](C)[C@H](NC(=O)[C@H](Cc1ccccc1)NC(=O)[C@@H](NC(=O)[C@H](CCCN=C(N)N)NC(=O)CNC)C(C)C)C(=O)N[C@@H](Cc1c[nH]cn1)C(=O)N1CCC[C@H]1C(=O)N[C@@H](Cc1ccc(O)cc1)C(=O)O | 50 ng min-1 rat-1 | 0% | 5.5 mmHg | 31.6 nM | 
CC[C@H](C)[C@H](NC(=O)[C@H](Cc1ccc(OC)cc1)NC(=O)[C@@H](NC(=O)[C@H](CCCN=C(N)N)NC(=O)CNC)C(C)C)C(=O)N[C@@H](Cc1c[nH]cn1)C(=O)N1CCC[C@H]1C(=O)N[C@@H](Cc1ccccc1)C(=O)O | 250 ng min-1 rat-1 | 0% | 20 mmHg | 79.4 nM | 
CC[C@H](C)[C@H](NC(=O)[C@H](Cc1ccc(S)cc1)NC(=O)[C@@H](NC(=O)[C@H](CCCN=C(N)N)NC(=O)CNC)C(C)C)C(=O)N[C@@H](Cc1c[nH]cn1)C(=O)N1CCC[C@H]1C(=O)N[C@@H](Cc1ccccc1)C(=O)O (H-[Sar]RV[X1]IHPF-OH) |  | 0.9% |  | > 1000 nM | 
CC[C@H](C)[C@H](NC(=O)[C@H](Cc1ccc(F)cc1)NC(=O)[C@@H](NC(=O)[C@H](CCCN=C(N)N)NC(=O)CNC)C(C)C)C(=O)N[C@@H](Cc1c[nH]cn1)C(=O)N1CCC[C@H]1C(=O)N[C@H](Cc1ccccc1)C(=O)O | 50 ng min-1 rat-1 | 0% | 10 mmHg | 141 nM | 
CC[C@H](C)[C@H](NC(=O)[C@H](Cc1ccccc1)NC(=O)[C@@H](NC(=O)[C@H](CCCN=C(N)N)NC(=O)CNC)C(C)C)C(=O)N[C@@H](Cc1c[nH]cn1)C(=O)N1CCC[C@H]1C(=O)N[C@H](Cc1ccc(O)cc1)C(=O)O | 30 ng min-1 rat-1 | 0% | 5 mmHg | 100 nM | 
CC[C@H](C)[C@H](NC(=O)[C@H](Cc1ccc(S(N)(=O)=O)cc1)NC(=O)[C@@H](NC(=O)[C@H](CCCN=C(N)N)NC(=O)CNC)C(C)C)C(=O)N[C@@H](Cc1c[nH]cn1)C(=O)N1CCC[C@H]1C(=O)N[C@@H](Cc1ccccc1)C(=O)O (H-[Sar]RV[Phe(4-SO2NH2)]IHPF-OH) |  | 0.9% |  |  | 
CC[C@H](C)[C@H](NC(=O)[C@H](Cc1ccc(SCNC(C)=O)cc1)NC(=O)[C@@H](NC(=O)[C@H](CCCN=C(N)N)NC(=O)CNC)C(C)C)C(=O)N[C@@H](Cc1c[nH]cn1)C(=O)N1CCC[C@H]1C(=O)N[C@@H](Cc1ccccc1)C(=O)O (H-[Sar]RV[X2]IHPF-OH) |  | 9% |  | 8.13 nM | 
CC[C@H](C)[C@H](NC(=O)[C@H](Cc1ccccc1)NC(=O)[C@@H](NC(=O)[C@H](CCCN=C(N)N)NC(=O)CNC)C(C)C)C(=O)N[C@@H](Cc1c[nH]cn1)C(=O)N1CCC[C@H]1C(=O)N[C@@H](Cc1ccccc1)C(=O)O (H-[Sar]RVFIHPF-OH) |  | 22% |  | 12.6 nM | 
CC[C@H](C)[C@H](NC(=O)[C@@H]1CCCN1C(=O)[C@H](Cc1c[nH]cn1)NC(=O)[C@@H](NC(=O)[C@H](Cc1ccc([N+](=O)[O-])cc1)NC(=O)[C@@H](NC(=O)[C@H](CCCN=C(N)N)NC(=O)CNC)C(C)C)[C@@H](C)CC)C(=O)O (H-[Sar]RV[Phe(4-NO2)]IHPI-OH) |  | 0% | 5 mmHg | 79.4 nM | 
CC[C@H](C)[C@H](NC(=O)[C@@H]1CCCN1C(=O)[C@H](Cc1c[nH]cn1)NC(=O)[C@@H](NC(=O)[C@H](Cc1ccc(F)cc1)NC(=O)[C@@H](NC(=O)[C@H](CCCN=C(N)N)NC(=O)CNC)C(C)C)[C@@H](C)CC)C(=O)O (H-[Sar]RV[Phe(4-F)]IHPI-OH) | 750 ng min-1 rat-1 | 0% | 0 mmHg | 158 nM | 
CC[C@H](C)[C@H](NC(=O)[C@H](Cc1ccc(F)cc1)NC(=O)[C@@H](NC(=O)[C@H](CCCN=C(N)N)NC(=O)CNC)C(C)C)C(=O)N[C@@H](Cc1c[nH]cn1)C(=O)N1CCC[C@H]1C(=O)N[C@@H](Cc1ccccc1)C(=O)O | 150 ng min-1 rat-1 | 0% | 22 mmHg | 31.6 nM | 
CC[C@H](C)[C@H](NC(=O)[C@@H]1CCCN1C(=O)[C@H](Cc1c[nH]cn1)NC(=O)[C@@H](NC(=O)[C@H](Cc1ccc(Cl)cc1)NC(=O)[C@@H](NC(=O)[C@H](CCCN=C(N)N)NC(=O)CNC)C(C)C)[C@@H](C)CC)C(=O)O (H-[Sar]RV[Phe(4-Cl)]IHPI-OH) | 500 ng min-1 rat-1 | 0% | 2 mmHg | > 1000 nM | 
CC[C@H](C)[C@H](NC(=O)[C@H](Cc1ccc(O)cc1)NC(=O)[C@@H](NC(=O)[C@H](CCCN=C(N)N)NC(=O)CNC)C(C)C)C(=O)N[C@@H](Cc1c[nH]cn1)C(=O)N1CCC[C@H]1C(=O)N[C@H](Cc1ccc(O)cc1)C(=O)O | 20 ng min-1 rat-1 | 0% | 15 mmHg | 5.62 nM | 
CC[C@H](C)[C@H](NC(=O)[C@@H]1CCCN1C(=O)[C@H](Cc1c[nH]cn1)NC(=O)[C@@H](NC(=O)[C@H](Cc1ccc(OC)cc1)NC(=O)[C@@H](NC(=O)[C@H](CCCN=C(N)N)NC(=O)CNC)C(C)C)[C@@H](C)CC)C(=O)O | 100 ng min-1 rat-1 | 0% | 3 mmHg | 79.4 nM | 
CCOc1ccc(C[C@H](NC(=O)[C@@H](NC(=O)[C@H](CCCN=C(N)N)NC(=O)CNC)C(C)C)C(=O)N[C@H](C(=O)N[C@@H](Cc2c[nH]cn2)C(=O)N2CCC[C@H]2C(=O)N[C@H](C(=O)O)[C@@H](C)CC)[C@@H](C)CC)cc1 | >1000 ng min-1 rat-1 | 0% | 5 mmHg | > 1000 nM | 
CC[C@H](C)[C@H](NC(=O)[C@H](Cc1ccc(B(O)O)cc1)NC(=O)[C@@H](NC(=O)[C@H](CCCN=C(N)N)NC(=O)CNC)C(C)C)C(=O)N[C@@H](Cc1c[nH]cn1)C(=O)N1CCC[C@H]1C(=O)N[C@@H](Cc1ccccc1)C(=O)O (H-[Sar]RV[Phe(4-B(OH)2)]IHPF-OH) |  | 10% |  |  | 
CC[C@H](C)[C@H](NC(=O)C1CCCN1C(=O)[C@H](Cc1c[nH]cn1)NC(=O)[C@@H](NC(=O)[C@H](Cc1ccc(O)cc1)NC(=O)[C@@H](NC(=O)[C@H](CCCN=C(N)N)NC(=O)CNC)C(C)C)[C@@H](C)CC)C(=O)O (single isomer, unassigned) | 10 ng min-1 rat-1 |  | 10 mmHg | 0.794 nM | 
CC[C@H](C)[C@H](NC(=O)[C@@H]1CCCN1C(=O)[C@H](Cc1c[nH]cn1)NC(=O)[C@@H](NC(=O)[C@H](Cc1ccccc1)NC(=O)[C@@H](NC(=O)[C@H](CCCN=C(N)N)NC(=O)CNC)C(C)C)[C@@H](C)CC)C(=O)O (H-[Sar]RVFIHPI-OH) | 80 ng min-1 rat-1 | 0% | 2.7 mmHg | 3.16 nM | 
CC[C@H](C)[C@H](NC(=O)[C@H](Cc1ccc(Cl)cc1)NC(=O)[C@@H](NC(=O)[C@H](CCCN=C(N)N)NC(=O)CNC)C(C)C)C(=O)N[C@@H](Cc1c[nH]cn1)C(=O)N1CCC[C@H]1C(=O)N[C@@H](Cc1ccccc1)C(=O)O (H-[Sar]RV[Phe(4-Cl)]IHPF-OH) | 30 ng min-1 rat-1 | 0% | 5.5 mmHg | 31.6 nM | 
CC[C@H](C)[C@H](NC(=O)[C@H](Cc1ccc(O)cc1)NC(=O)[C@@H](NC(=O)[C@H](CCCN=C(N)N)NC(=O)CNC)C(C)C)C(=O)N[C@@H](Cc1c[nH]cn1)C(=O)N1CCC[C@H]1C(=O)N[C@H](Cc1ccccc1)C(=O)O | 12.5 ng min-1 rat-1 |  | 10 mmHg | 1 nM | 
